Data taken from ChEMBL document CHEMBL3297719, “Hybrid dopamine uptake blocker-serotonin releaser ligands: a new twist on transporter-focused therapeutics” (ACS Med Chem Lett, 2014).
The source made the active and inactive calls. No cut-off for these calls is given here.

Experiments:
[1] = molecular target: T1, Sodium-dependent serotonin transporter (Rattus norvegicus, UniProt P31652); experiment: Induction of SERT-mediated serotonin release in rat synaptosomes; format: subcellular, Brain
Procedure, shortened: (§1)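 Synaptosomes prepared from rat brain homogenate. Each compound was run in both the release assay and the uptake-inhibition assay to classify it as a releasing substrate or an uptake inhibitor. Dose-response curves were then completed only for the assigned activity. Values are means ± SD from N = 3 experiments, each performed in triplicate.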

[2] = molecular target: Transporter (Rattus norvegicus) (UniProt Q63380); experiment: Inhibition of NET-mediated norepinephrine uptake in rat synaptosomes; format: subcellular; conditions: Brain; procedure, shortened: as §1
[3] = molecular target: Transporter (Rattus norvegicus) (UniProt Q63380); experiment: Induction of NET-mediated norepinephrine release in rat synaptosomes; format: subcellular; conditions: Brain; procedure, shortened: as §1
[4] = molecular target: 5-hydroxytryptamine receptor 2A (Homo sapiens) (UniProt P28223); experiment: Agonist activity at human 5HT2A expressed in HEK293 cells at 10 uM by calcium mobilization assay; format: functional, cell-based
[5] = molecular target: 5-hydroxytryptamine receptor 2B (Homo sapiens) (UniProt P41595); experiment: Agonist activity at human 5HT2B expressed in HEK293 cells at 10 uM by calcium mobilization assay; format: functional, cell-based
[6] = molecular target: 5-hydroxytryptamine receptor 2B (Homo sapiens) (UniProt P41595); experiment: Agonist activity at human 5HT2C expressed in HEK293 cells at 10 uM by calcium mobilization assay; format: functional, cell-based
[7] = molecular target: T2, 5-hydroxytryptamine receptor 1A (Homo sapiens) (UniProt P08908); experiment: Agonist activity at human 5HT1A expressed in CHO cells coexpressing Galpha16 at 10 uM by calcium mobilization assay; format: functional, cell-based
T2 sequence (whole entry): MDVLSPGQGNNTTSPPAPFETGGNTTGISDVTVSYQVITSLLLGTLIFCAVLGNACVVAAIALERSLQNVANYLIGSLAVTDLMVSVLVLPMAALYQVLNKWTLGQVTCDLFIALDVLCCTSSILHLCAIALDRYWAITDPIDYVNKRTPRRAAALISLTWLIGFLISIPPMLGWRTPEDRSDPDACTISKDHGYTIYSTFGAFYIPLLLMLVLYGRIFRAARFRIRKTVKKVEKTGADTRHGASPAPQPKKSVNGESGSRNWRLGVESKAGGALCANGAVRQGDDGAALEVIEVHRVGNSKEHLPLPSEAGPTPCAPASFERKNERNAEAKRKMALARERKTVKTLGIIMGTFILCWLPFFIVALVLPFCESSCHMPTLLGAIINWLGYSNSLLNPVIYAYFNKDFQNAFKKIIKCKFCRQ

[8] = molecular target: 5-hydroxytryptamine receptor 2A (Homo sapiens) (UniProt P28223); experiment: Agonist activity at human 5HT2A expressed in CHOK1 cells at 10 uM after 3 hrs by beta-arrestin recruitment assay; format: cell-based; conditions: CHO-K1
[9] = molecular target: T3, Sodium-dependent dopamine transporter (Rattus norvegicus, UniProt P23977); experiment: Inhibition of DAT-mediated dopamine uptake in rat synaptosomes; format: subcellular, Brain; procedure, shortened: as §1
[10] = molecular target: T1, Sodium-dependent serotonin transporter; experiment: Inhibition of SERT-mediated serotonin uptake in rat synaptosomes; format: subcellular, Brain; procedure, shortened: as §1
[11] = molecular target: T3, Sodium-dependent dopamine transporter; experiment: Induction of DAT-mediated dopamine release in rat synaptosomes; format: subcellular, Brain; procedure, shortened: as §1
[12] = molecular target: Sodium-dependent dopamine transporter (Homo sapiens, UniProt Q01959); experiment: Inhibition of DAT (unknown origin)-mediated dopamine reuptake
[13] = molecular target: Sodium-dependent serotonin transporter (Homo sapiens, UniProt P31645); experiment: Induction of SERT (unknown origin)-mediated serotonin release
Sequence of Sodium-dependent serotonin transporter (Homo sapiens, UniProt P31645) (P31645 whole entry): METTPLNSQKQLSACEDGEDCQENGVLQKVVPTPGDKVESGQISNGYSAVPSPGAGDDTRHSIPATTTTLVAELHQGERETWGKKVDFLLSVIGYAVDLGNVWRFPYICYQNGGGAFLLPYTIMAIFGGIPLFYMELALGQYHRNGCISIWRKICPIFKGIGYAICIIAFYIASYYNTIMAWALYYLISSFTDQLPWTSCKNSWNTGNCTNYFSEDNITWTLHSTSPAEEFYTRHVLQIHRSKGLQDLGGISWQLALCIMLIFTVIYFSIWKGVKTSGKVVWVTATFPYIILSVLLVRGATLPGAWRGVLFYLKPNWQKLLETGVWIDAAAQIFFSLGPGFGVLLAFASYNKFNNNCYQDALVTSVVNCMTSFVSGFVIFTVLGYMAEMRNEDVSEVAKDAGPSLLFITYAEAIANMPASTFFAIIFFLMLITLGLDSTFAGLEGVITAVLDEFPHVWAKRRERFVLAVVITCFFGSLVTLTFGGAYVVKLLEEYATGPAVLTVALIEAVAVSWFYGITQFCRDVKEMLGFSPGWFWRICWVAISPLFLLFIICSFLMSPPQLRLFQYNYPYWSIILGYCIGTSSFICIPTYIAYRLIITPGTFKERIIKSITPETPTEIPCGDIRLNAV

T1 sequence (P31652 whole entry): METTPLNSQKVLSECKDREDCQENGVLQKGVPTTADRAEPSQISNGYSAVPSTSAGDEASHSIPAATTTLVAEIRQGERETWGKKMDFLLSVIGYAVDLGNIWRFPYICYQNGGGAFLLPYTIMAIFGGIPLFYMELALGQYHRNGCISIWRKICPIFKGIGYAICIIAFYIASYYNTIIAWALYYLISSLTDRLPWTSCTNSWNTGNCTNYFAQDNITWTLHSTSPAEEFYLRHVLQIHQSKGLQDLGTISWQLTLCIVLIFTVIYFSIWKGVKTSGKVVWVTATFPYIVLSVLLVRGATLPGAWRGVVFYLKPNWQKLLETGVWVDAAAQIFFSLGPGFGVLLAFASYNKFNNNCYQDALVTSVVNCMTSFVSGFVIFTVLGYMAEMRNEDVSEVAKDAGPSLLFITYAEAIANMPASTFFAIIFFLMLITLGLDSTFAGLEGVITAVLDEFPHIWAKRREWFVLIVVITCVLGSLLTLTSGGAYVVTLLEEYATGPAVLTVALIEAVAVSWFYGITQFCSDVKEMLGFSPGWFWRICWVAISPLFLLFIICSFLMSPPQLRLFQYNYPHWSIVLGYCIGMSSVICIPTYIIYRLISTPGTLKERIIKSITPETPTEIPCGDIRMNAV
Sequence of Transporter (Rattus norvegicus) (Q63380 as listed by the source): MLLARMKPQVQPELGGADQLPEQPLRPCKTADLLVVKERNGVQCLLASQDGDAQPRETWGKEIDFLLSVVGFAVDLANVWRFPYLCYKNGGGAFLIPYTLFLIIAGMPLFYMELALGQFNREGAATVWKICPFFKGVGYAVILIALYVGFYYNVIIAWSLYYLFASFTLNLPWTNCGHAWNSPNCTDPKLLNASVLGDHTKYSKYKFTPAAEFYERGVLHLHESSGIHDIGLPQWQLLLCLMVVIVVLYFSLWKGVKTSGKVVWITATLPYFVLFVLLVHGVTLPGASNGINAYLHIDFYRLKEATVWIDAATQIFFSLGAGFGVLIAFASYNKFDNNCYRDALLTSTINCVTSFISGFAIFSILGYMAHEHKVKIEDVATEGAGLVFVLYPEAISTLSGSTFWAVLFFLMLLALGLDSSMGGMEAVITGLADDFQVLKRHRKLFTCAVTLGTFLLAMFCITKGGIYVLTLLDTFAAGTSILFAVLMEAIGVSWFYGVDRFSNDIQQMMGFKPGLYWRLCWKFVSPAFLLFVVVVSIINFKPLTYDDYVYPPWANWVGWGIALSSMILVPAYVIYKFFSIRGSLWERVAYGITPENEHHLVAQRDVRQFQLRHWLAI
Sequence of 5-hydroxytryptamine receptor 2B (Homo sapiens) (P41595 whole entry): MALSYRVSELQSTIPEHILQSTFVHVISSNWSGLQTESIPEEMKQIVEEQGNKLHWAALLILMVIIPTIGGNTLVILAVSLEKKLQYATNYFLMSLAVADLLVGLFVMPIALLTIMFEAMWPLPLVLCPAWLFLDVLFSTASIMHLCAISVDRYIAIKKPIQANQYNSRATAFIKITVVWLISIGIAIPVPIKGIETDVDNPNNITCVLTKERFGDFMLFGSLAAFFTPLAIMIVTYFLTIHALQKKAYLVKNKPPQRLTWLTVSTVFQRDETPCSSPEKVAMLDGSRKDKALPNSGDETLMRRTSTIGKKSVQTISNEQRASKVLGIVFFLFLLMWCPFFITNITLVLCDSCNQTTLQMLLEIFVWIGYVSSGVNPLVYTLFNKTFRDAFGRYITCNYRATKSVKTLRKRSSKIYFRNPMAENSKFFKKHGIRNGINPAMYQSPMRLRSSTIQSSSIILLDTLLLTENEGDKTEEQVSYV
T3 sequence (P23977 whole entry): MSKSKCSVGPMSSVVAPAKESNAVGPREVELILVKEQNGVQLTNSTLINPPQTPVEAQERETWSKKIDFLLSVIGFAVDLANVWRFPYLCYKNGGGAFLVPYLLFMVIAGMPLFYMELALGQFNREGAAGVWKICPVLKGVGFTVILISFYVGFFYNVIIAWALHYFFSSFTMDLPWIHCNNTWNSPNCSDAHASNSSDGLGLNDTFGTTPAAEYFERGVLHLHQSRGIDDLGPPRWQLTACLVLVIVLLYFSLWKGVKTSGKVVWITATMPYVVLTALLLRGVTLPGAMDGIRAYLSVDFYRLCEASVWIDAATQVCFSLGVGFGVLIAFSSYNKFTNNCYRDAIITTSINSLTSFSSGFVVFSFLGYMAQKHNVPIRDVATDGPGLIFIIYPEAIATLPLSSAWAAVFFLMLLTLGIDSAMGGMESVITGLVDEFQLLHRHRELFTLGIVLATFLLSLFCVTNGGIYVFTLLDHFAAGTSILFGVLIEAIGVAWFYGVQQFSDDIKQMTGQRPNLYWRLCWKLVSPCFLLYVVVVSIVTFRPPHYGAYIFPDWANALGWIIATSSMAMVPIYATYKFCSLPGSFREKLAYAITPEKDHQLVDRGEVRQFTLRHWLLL
Sequence of 5-hydroxytryptamine receptor 2A (Homo sapiens) (P28223 whole entry): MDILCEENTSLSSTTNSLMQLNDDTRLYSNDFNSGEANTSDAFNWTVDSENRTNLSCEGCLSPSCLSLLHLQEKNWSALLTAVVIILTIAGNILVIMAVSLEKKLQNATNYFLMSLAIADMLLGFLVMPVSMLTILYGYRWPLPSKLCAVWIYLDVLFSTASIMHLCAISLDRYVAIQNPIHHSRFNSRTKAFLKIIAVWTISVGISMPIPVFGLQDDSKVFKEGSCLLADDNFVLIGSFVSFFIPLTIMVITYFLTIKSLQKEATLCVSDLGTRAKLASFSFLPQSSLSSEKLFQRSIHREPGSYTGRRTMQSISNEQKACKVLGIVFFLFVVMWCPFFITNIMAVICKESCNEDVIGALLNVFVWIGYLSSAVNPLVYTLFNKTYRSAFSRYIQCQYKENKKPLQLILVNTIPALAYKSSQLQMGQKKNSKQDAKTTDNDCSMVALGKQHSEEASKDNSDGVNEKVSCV
Sequence of Sodium-dependent dopamine transporter (Homo sapiens, UniProt Q01959) (Q01959 whole entry): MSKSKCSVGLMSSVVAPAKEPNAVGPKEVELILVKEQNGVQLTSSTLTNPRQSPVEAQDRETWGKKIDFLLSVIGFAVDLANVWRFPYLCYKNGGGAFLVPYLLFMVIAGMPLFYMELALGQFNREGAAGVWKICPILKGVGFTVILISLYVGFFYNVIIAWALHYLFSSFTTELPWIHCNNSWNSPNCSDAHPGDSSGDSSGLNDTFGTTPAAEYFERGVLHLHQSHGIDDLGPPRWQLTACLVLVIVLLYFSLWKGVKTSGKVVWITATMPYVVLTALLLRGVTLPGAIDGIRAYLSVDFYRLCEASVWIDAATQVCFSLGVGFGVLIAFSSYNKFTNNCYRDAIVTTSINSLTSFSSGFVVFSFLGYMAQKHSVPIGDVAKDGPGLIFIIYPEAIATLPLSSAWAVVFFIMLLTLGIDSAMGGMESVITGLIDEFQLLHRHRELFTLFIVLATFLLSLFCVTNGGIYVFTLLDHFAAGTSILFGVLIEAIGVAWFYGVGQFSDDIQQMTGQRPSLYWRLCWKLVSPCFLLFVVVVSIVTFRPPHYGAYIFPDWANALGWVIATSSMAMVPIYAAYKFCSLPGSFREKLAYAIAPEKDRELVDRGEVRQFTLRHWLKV

Row | SMILES | EC50 [1] [nM] | inhibition [2] | Activity [3] | Activity [4] | Activity [5] | Activity [6] | Activity [7] | Activity [8] | IC50 [9] [nM] | IC50 [10] [µM] | EC50 [11] [nM] | Ki [12] [nM] | EC50 [13] [nM]
1 | C[C@@H](NC1CC1)C(=O)c1cccc(Cl)c1 | 733 | Active | Active | inactive | inactive | inactive | inactive | inactive | 369 | – | – | – | –
2 | Cc1ccc(C(=O)C(C)NC2CC2)cc1Cl (centres undefined) | 181 | Active | Active | inactive | inactive | inactive | inactive | inactive | 592 | – | – | – | –
3 | COc1cccc(C(=O)C(C)NC2CC2)c1 (centres undefined) | 1010 | Active | Active | inactive | inactive | inactive | inactive | inactive | 2370 | – | – | – | –
4 | CCCC(N)Cc1ccccc1 (centres undefined) | – | Active | Active | inactive | inactive | inactive | inactive | inactive | 2600 | > 10 | – | – | –
5 | CCC(Cc1ccccc1)NC (centres undefined) | 4700 | Active | Active | inactive | inactive | inactive | inactive | inactive | – | – | 225 | – | –
6 | CC(NC1CC1)C(=O)c1cccc(Br)c1 (centres undefined) | 621 | Active | Active | inactive | inactive | inactive | inactive | inactive | 386 | – | – | – | –
7 | Cc1ccc(C(=O)C(C)NC2CC2)cc1 (centres undefined) | 667 | Active | Active | inactive | inactive | inactive | inactive | inactive | 1100 | – | – | – | –
8 | Cc1cccc(C(=O)C(C)NC2CC2)c1 (centres undefined) | 1070 | Active | Active | inactive | inactive | inactive | inactive | inactive | 1100 | – | – | – | –
9 | CCNC(C)C(=O)c1ccccc1 (centres undefined) | – | – | – | – | – | – | – | – | – | – | – | 1010 | 2120
